Published values gathered from unrelated publications.
Lines come from different studies, so protocols differ.
Observed: cell growth or viability

SMILES	cell line	test	setting	endpoint	value
COc1c2c(cc3c1OCO3)[C@]13C=C[C@H](OC)C[C@@H]1[N@](C2)C[C@H]3OC(=O)c1ccco1	PANC-1	WST-1	–	IC50	> 10 µM
COC1=C2C[C@@H](C)C[C@H](OC)[C@H](O)[C@@H](C)/C=C(\C)[C@H](OC(N)=O)[C@@H](OC)/C=C\C=C(/C)C(=O)NC(=C(C)C1=O)C2=O	ARPE-19	MTT	–	IC50	> 20 µM
C1COCCN1.COc1ccc(/C=C\c2cc(I)c(OC)c(I)c2)cc1OP(=O)(O)O	SF-268	SRB	48 h	GI50	0.054 µg/mL
COc1cc(C(=O)c2cc3cc(N)cc(OC)c3s2)cc(OC)c1OC	human Lymphocyte	MTT	72 h	IC50	> 20 µM
COc1c2c(cc3c1OCO3)[C@]13C=C[C@H](OC)C[C@@H]1[N@](C2)C[C@H]3OC(=O)c1ccoc1	PANC-1	WST-1	–	IC50	> 10 µM
COC1=C2C[C@@H](C)C[C@H](OC)[C@H](O)[C@@H](C)/C=C(\C)[C@H](OC(N)=O)[C@@H](OC)/C=C\C=C(/C)C(=O)NC(=C(c3ccccc3)C1=O)C2=O	ARPE-19	MTT	–	IC50	8.3 µM
C=CC(=O)Nc1cc(Nc2nccc(-c3cn(C)c4ccccc34)n2)c(OC)cc1N(C)CCN(C)C	BaF3	–	72 h	GI50	2.76 µM
CCCc1cc(=O)n2nc(NCc3c(F)cc(Cl)cc3F)c(C#N)c2[nH]1	CAL-51	ATP luminescence	72 h	IC50	> 50 µM
